The values below come from PubChem BioAssay.

Active and inactive are the calls of the source.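 Rule for the calls, unless noted: active = NADPH fluorescence slope more negative than the mean of all samples by about 3 SD, 99.7% confidence; inactive = the rest.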

A short description of assay [1]: inhibitors of TNFa-induced NFkB p65 translocation, primary screen, imaging, HUVEC, MLSMR starter and 10KST1 sets (AID 438;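 active = inhibition above 20% together with a positive visual image hit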;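 note: compound added about 3h40 before a 20 min TNFalpha stimulation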;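 for inhibition: signal is the nuclear over cytoplasmic p65 intensity ratio per well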). The settings on record: HUVEC TNFa-induced p65 nuclear translocation; cell count: measured here: nuclei count (cytotoxicity indicator), at 2.08 µM; inhibition: at 2 µM, stronger effect = higher value, 0% TNFa-plus-vehicle, 100% no-TNFa wells.
Assay [2] in a line: inhibitors of E-selectin induction by TNFa, primary screen, imaging, HUVEC, immunofluorescence, MLSMR starter and 10KST1 sets (AID 487;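 active = visually confirmed hit in the image check and inhibition above 20%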;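 for inhibition: signal is fraction of cell area covered by stained E-selectin grains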;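 for nuclei count: 100% = median nuclei count of all wells on the same plate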). The conditions noted are these: HUVEC TNFalpha-induced E-selectin immunofluorescence imaging, at 2 µM; inhibition: stronger effect = higher value; nuclei count: measured here: cell number, toxicity.
Assay [3] in a line: DUSP6 inhibitors restoring Erk phosphorylation by chemical complementation, primary imaging in DUSP6-transfected HeLa (AID 609;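 active = compounds giving at least 50% inhibition in the cell-based MKP-3 phosphatase rescue imaging test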;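 for inhibition: phospho-Erk level distribution per well compared with pooled transfected vehicle control wells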). The settings on record: HeLa MKP-3 transfected, phospho-Erk imaging KS statistic, at 10 µM, cells stimulated with TPA for 15 min.
The target in assay [4] is Dual specificity protein phosphatase 6 (Homo sapiens) (UniProt Q16828). Described as above. The conditions noted are these: HeLa MKP-3 transfected, phospho-Erk imaging KS statistic; at 10 µM; stronger effect = higher value; cells stimulated with TPA for 15 min.
The target of assay [5] is Voltage-gated potassium channel subunit beta-2 (Rattus norvegicus) (UniProt P62483). The assay can be described thus: KvBeta enzyme negative modulators, primary screen, biochemical, NADPH fluorescence (AID 622;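 active = fluorescence slope higher than the sample average by over 3 SD, cut at about -0.22 in these data, passing the limit was not always enough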;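 note: slope of raw intensity against log time taken from 70 to 1610 s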). The conditions noted are these: recombinant KvBeta, 4-cyanobenzaldehyde reduction, at 10 µM, stronger effect = higher value.
The target is the same in assay [6]. Put plainly: KvBeta positive modulators, primary screen, biochemical, NADPH fluorescence (AID 623).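 Note: fluorescence intensity change per second fitted from 20 to 320 s.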 The settings on record: Recombinant KvBeta, NADPH fluorescence decrease slope, 10 min; at 10 µM; stronger effect = lower value.
Assay [7] has as its target Muscarinic acetylcholine receptor M4 (Homo sapiens) (UniProt P08173). The assay can be described thus: compounds altering M4/GIRK thallium flux, either direction, primary screen, M4 allosteric agonist project, cell-based, HEK293 M4/GIRK, BTC-AM (AID 625;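 active = fluorescence slope after compound addition differing from the mean of all tested samples at 99.7% confidence, mostly higher but some lower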;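 note: thallium influx through GIRK channels coupled to M4 in HEK293 cells with BTC-AM dye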). The conditions noted are these: at 10 µM, actives lie on both sides. In outline: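 assay system = HEK293 cells with M4 receptor and GIRK channels | medium = pH 7.3 thallium assay buffer | doses = 10 µM final, single point | timing = cells overnight at 37 °C, BTC-AM loading 1 h, reads 2 min total | signal = BTC-AM fluorescence, 1 Hz kinetic reads | read-out = post-addition slope, 15–24 s, of baseline-normalized fluorescence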

Assay [8] is described as follows: inhibitors of larval lipid processing in zebrafish, primary screen, whole organism, PED6 fluorescence, gall bladder and intestine (AID 686;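 active = a full or partial loss of lipid-probe fluorescence in the fish gall bladder, intestine or both, judged by eye; inactive = no fluorescence loss, or compound toxic to the fish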;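 note: larvae 5 to 7 days old with five fish per well; signal comes from phospholipase A2 cleavage of quenched PED6 carried via bile; overnight exposure to compound and PED6 before scoring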). The conditions noted are these: Zebrafish larvae PED6 lipid processing, fluorescence scoring; screened at 20 µM (by protocol). The essentials:
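Also added: quenched phospholipase substrate PED6, 100 nM final, ingested by larvae; System: zebrafish larvae, 5-7 d; Quantity: 5 larvae per well; Compound: 20 µM single dose; Schedule: overnight compound and PED6 incubation; Read-out: visual per-well fluorescence inhibition score; Measured by: By-eye fluorescence microscopy; Medium: E3.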

Assay [9] can be described thus: inhibitors of Chlamydomonas gravitaxis, primary screen, whole organism, Chlamydomonas reinhardtii, WT vs cilia-less mutant, absorbance, 96-well (AID 463189;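 active = inhibition at or above 50% relative to wild type and mutant plate controls; inactive = inhibition below 50%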;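 note: 0% = wild type cc124 cells in DMSO and 100% = ciliumless bld1 mutant cells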). The settings on record: OD600 absorbance, 2 days, at 10 µM, stronger effect = higher value.
Setting [10] is: measured here: cell density z-score.
Where [11] appears, read: measured here: nuclear c-Myc green intensity z-score.
Setting [12] is: measured here: nuclear pErk red intensity z-score, stronger effect = higher value.

Sequence of Voltage-gated potassium channel subunit beta-2 (Rattus norvegicus) (P62483 whole entry, looked up): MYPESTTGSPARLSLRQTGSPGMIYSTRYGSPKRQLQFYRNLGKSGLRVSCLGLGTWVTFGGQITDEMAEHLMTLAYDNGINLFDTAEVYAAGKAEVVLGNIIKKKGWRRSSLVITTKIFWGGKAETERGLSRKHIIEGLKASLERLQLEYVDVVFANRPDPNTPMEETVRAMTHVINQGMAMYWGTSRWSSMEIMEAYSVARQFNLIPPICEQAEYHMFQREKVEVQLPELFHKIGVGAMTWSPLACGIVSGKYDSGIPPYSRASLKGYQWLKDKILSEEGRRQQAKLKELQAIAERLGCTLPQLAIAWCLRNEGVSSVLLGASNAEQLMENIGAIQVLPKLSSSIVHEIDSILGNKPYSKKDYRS
Sequence of Muscarinic acetylcholine receptor M4 (Homo sapiens) (P08173 whole entry, looked up): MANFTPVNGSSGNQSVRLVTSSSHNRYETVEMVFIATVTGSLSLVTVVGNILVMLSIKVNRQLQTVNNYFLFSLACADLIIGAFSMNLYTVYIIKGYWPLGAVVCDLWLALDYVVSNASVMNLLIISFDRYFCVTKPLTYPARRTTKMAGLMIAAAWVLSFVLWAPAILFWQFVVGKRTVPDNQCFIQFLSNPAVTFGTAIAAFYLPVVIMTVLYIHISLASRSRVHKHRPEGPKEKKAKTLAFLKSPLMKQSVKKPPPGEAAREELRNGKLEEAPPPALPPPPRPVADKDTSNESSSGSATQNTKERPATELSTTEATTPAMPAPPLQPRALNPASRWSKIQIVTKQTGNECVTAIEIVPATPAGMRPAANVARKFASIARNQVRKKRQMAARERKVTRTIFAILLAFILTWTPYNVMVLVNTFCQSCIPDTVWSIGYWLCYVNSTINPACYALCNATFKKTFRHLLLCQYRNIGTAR
Sequence of Dual specificity protein phosphatase 6 (Homo sapiens) (Q16828 whole entry, looked up): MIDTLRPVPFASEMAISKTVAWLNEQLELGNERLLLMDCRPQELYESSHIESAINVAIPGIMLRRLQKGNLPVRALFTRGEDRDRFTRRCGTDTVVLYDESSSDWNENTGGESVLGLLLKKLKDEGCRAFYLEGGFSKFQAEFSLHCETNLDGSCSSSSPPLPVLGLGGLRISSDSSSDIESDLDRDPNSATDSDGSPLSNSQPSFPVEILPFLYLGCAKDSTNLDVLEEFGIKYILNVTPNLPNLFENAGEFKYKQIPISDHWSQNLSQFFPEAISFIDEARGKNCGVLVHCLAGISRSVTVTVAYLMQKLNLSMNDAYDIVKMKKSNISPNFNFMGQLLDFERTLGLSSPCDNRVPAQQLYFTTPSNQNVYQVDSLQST

For `CCOC(=O)NC(Nc1cc(C)on1)(C(F)(F)F)C(F)(F)F`, the cell count in assay [1] was determined as 705. Besides, the inhibition (commonly the drop in the measured response relative to a control, in per cent) in assay [1] was -7.9% (inactive); in [2], -70% (inactive); in [4] it was -11.4% (inactive); in [9] it was -3.89% (inactive). The compound further registered a nuclei count in assay [2] of 169%. Further, the z-score is -0.319 in assay [3] (setting [10]), 1.98 in assay [3] (setting [11]) and 0.812 in assay [3] (setting [12]). In addition, the results for the fluorescence slope in [5] and in assay [7] were -0.465 (inactive) and 0.00511 (inactive), respectively. The NADPH fluorescence slope in [6] is -3.9e-05 (inactive). Besides, the compound was classed as inactive in assay [8].
As for `CCC1(C)Cc2c(sc(NC(=O)CCC(=O)O)c2C#N)CO1` (centres undefined), the cell count in assay [1] is 525. Further, the inhibition is -3.4% (inactive) in assay [1], -47% (inactive) in assay [2], 9.91% (inactive) in assay [4] and -2.53% (inactive) in assay [9]. In addition, the nuclei count in [2] was 165%. The z-score in assay [3] (setting [10]) was determined as 1.02; in assay [3] (setting [11]), 0.907; in assay [3] (setting [12]) it was 0.102. The fluorescence slope was -0.382 (inactive) in assay [5] and 0.00482 (inactive) in assay [7]. Also, in assay [6], the NADPH fluorescence slope is -5.7e-05 (inactive). In addition, in [8], the result was inactive.
In the case of `CC(NC(=O)NCCCn1ccnc1)(C(F)(F)F)C(F)(F)F`, the cell count in assay [1] was determined as 679. Further, the inhibition in assay [1] was 2.1% (inactive); in assay [2] it was -67.3% (inactive); in assay [4], -13.3% (inactive); in [9], 0.921% (inactive). The compound also returned a nuclei count in [2] of 166%. Moreover, the z-score is -0.846 in [3] (setting [10]), -0.74 in assay [3] (setting [11]) and 0.188 in assay [3] (setting [12]). Moreover, the fluorescence slope in assay [5] is -0.438 (inactive); in assay [7], 0.005 (inactive). Also, the NADPH fluorescence slope in assay [6] was -5.8e-05 (inactive). In addition, in assay [8], the compound was classed as inactive.
On to `CC12CCC(=O)N1c1c(sc3nc(N4CCOCC4)c4c(c13)CCCC4)C(=O)N2` (centres undefined), for which the cell count in assay [1] is 363. Moreover, the inhibition in [1] is 1.4% (inactive); in assay [2], -105% (inactive); in assay [4], 5.42% (inactive); in assay [9], 26.7% (inactive). Besides, in assay [2], the nuclei count turned out to be 122%. Further, the z-score in assay [3] (setting [10]) is -0.444; in assay [3] (setting [11]), 1.24; in assay [3] (setting [12]), 0.642. The fluorescence slope in assay [5] is -0.316 (inactive); in assay [7], 0.00445 (inactive). The NADPH fluorescence slope in assay [6] was -5.5e-05 (inactive). Moreover, the outcome in [8] was inactive.
Turning to `COCCCn1c2nc3ccccc3nc2c2c(=O)n(-c3ccccc3OC)c(C)nc21`, the cell count in assay [1] was determined as 671. For the same compound, the inhibition in assay [1] was -8.6% (inactive); in [2] it was -13.5% (inactive); in [4] it was 9.07% (inactive); in assay [9], 4.04% (inactive). The compound also had a nuclei count in assay [2] of 185%. The z-score in [3] (setting [10]) is 0.714; in [3] (setting [11]) it was -0.748; in [3] (setting [12]), 0.0802. In addition, the fluorescence slope in assay [5] was -0.442 (inactive); in [7], 0.0072 (inactive). Also, in assay [6], the NADPH fluorescence slope is -3.7e-05 (inactive). The call in assay [8] was inactive.
`CCc1nc(NC2CCCCC2)c(C#N)c2c1COC(C)(C)C2`: the cell count in [1] was 573. The inhibition is -9.3% (inactive) in assay [1], -95.5% (inactive) in assay [2], 29.5% (inactive) in assay [4] and -1.73% (inactive) in [9]. In addition, in [2], the nuclei count turned out to be 153%. For the same compound, the z-score in assay [3] (setting [10]) is 0.843; in assay [3] (setting [11]), -0.37; in [3] (setting [12]), -0.579. Also, the fluorescence slope in [5] was -0.475 (inactive); in [7], 0.00603 (inactive). The NADPH fluorescence slope in assay [6] was -2.5e-05 (inactive). The outcome in [8] is “inactive; toxic”.
Regarding `COc1ccc(C2Nc3ccccc3C(=O)N2Cc2ccco2)cc1CN1C(=O)c2ccccc2C1=O` (centres undefined), the cell count in [1] was 691. Besides, the inhibition in assay [1] was -6.9% (inactive); in [2], 20.3% (inactive); in assay [4], 9.07% (inactive); in assay [9], 8.71% (inactive). In addition, the nuclei count in assay [2] was 132%. In addition, the z-score in assay [3] (setting [10]) is 0.751; in assay [3] (setting [11]) it was -1.72; in [3] (setting [12]), 0.41. Besides, the fluorescence slope in [5] was -0.461 (inactive); in [7], 0.00497 (inactive). Also, in assay [6], the NADPH fluorescence slope is -4.4e-05 (inactive). Moreover, in assay [8], the compound was classed as inactive.
Take `C=CC[N+](C)(C)CCCNC(=O)/C=N/O`: the cell count in assay [1] came out at 665. For the same compound, the inhibition in [1] was -3.3% (inactive); in assay [2] it was -22.3% (inactive); in [4] it was -9.53% (inactive); in assay [9] it was -5.25% (inactive). Further, the nuclei count in [2] came out at 164%. For the same compound, the values for the z-score in [3] (setting [10]), in assay [3] (setting [11]) and in [3] (setting [12]) were 0.15, -0.161 and -1.51, respectively. In addition, the values for the fluorescence slope in assay [5] and in assay [7] were -0.482 (inactive) and 0.00537 (inactive), respectively. Further, the NADPH fluorescence slope in assay [6] is -4.6e-05 (inactive). In addition, the compound was called inactive in [8].
Take `C=CCOc1ccc(/C(O)=C2\C(=O)C(=O)N(CCN(C)C)C2c2cccs2)cc1` (centres undefined): in assay [1], the cell count came to 642. The inhibition in [1] is 2.8% (inactive); in [2], -0.3% (inactive); in [4], 12.8% (inactive); in assay [9] it was 10.2% (inactive). In addition, in assay [2], the nuclei count came to 181%. In addition, the z-score in assay [3] (setting [10]) is 0.295; in assay [3] (setting [11]), 1.17; in assay [3] (setting [12]) it was 0.318. The fluorescence slope was -0.469 (inactive) in [5] and 0.00599 (inactive) in assay [7]. Further, the NADPH fluorescence slope in assay [6] is -6.6e-05 (inactive). In addition, in assay [8], the compound was called inactive.
Take `CCCCc1nc(N2CCOCC2)c(C#N)c2c1COC(C)(C)C2`: the cell count in assay [1] worked out at 530. The inhibition was -4.2% (inactive) in assay [1], -202% (inactive) in assay [2], 15.4% (inactive) in assay [4] and 1.03% (inactive) in assay [9]. In assay [2], this compound returned a nuclei count of 149%. For the same compound, the z-score was 1.13 in assay [3] (setting [10]), -0.937 in assay [3] (setting [11]) and -0.238 in assay [3] (setting [12]). Moreover, the fluorescence slope is -0.458 (inactive) in assay [5] and 0.00404 (inactive) in assay [7]. In assay [6], the NADPH fluorescence slope is -6.7e-05 (inactive). Also, the compound was classed as inactive in assay [8].
For `COc1ccccc1-n1c(N)c(C(=O)NCC2CCCO2)c2nc3ccccc3nc21` (centres undefined), the cell count in assay [1] turned out to be 630. Moreover, the inhibition in assay [1] was -11.8% (inactive); in assay [2], -49.3% (inactive); in [4] it was 14.7% (inactive); in assay [9] it was 19.9% (inactive). This compound also gave a nuclei count in assay [2] of 160%. Further, the z-score in assay [3] (setting [10]) is 1.5; in assay [3] (setting [11]) it was -1.96; in assay [3] (setting [12]), 0.209. Further, the values for the fluorescence slope in [5] and in assay [7] were -0.0437 (inactive) and 0.00576 (inactive), respectively. Besides, the NADPH fluorescence slope in assay [6] is 2e-05 (inactive). Moreover, the compound was called inactive in [8].
On to `CN1CCc2c(C#N)c(N3CCCCC3)nc(NCc3ccccc3)c2C1`, for which the cell count in assay [1] came out at 577. The inhibition was -13.5% (inactive) in assay [1], -93.5% (inactive) in assay [2], -2.09% (inactive) in assay [4] and 7.09% (inactive) in [9]. The compound also returned a nuclei count in [2] of 143%. The values for the z-score in assay [3] (setting [10]), in assay [3] (setting [11]) and in assay [3] (setting [12]) were 0.729, -1.12 and 0.497, respectively. For the same compound, the fluorescence slope in assay [5] was -0.422 (inactive); in assay [7] it was 0.00359 (inactive). The NADPH fluorescence slope in assay [6] was -6.7e-05 (inactive). The compound was classed as inactive in assay [8].
Turning to `C=CCn1c(=N)c(C(=O)OCC)cc2c(=O)n3cccc(C)c3nc21`, in assay [1], the cell count worked out at 614. In addition, the inhibition in assay [1] was 5.3% (inactive); in assay [2] it was -125% (inactive); in assay [4] it was -9.66% (inactive); in [9] it was 159% (active). The same compound registered a nuclei count in [2] of 149%. Also, the figures for the z-score in assay [3] (setting [10]), in [3] (setting [11]) and in [3] (setting [12]) were -2.08, 1.41 and 1.9, respectively. Further, the fluorescence slope in assay [5] is -0.114 (inactive); in [7], 0.00285 (inactive). Moreover, in [6], the NADPH fluorescence slope was -2e-05 (inactive). In [8], the outcome was inactive.
